Results on 22 compounds are retold here after ChEMBL document CHEMBL4138217, “Discovery of a novel series of α-terpineol derivatives as promising anti-asthmatic agents: Their design, synthesis, and biological evaluation” (2018).

Test [1] has as its system Smooth muscle of trachea. Description: Anti-asthmatic activity in guinea pig tracheal smooth muscle ring assessed as reduction in acetylcholine-induced muscle contractions after 60 mins. The class given is functional, tissue-based. The settings on record: Cavia porcellus. Summed up: (§1)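 Guinea pig tracheal rings were held in Krebs-Henseleit at 36.5±0.5°C under 95% O2/5% CO2, at 1.0 g resting tension with 60-min equilibration. Isometric tension was recorded after acetylcholine-induced contraction. The read-out was percentage change in smooth muscle tension with compound, as means±S.D (n=10).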

Test [2] concerns the target Adrenergic receptor beta (Rattus norvegicus) (UniProt P18090+P10608+P26255). Briefly: Agonist activity at beta-adrenergic receptor in rat airway smooth muscle cells assessed as reduction in acetylcholine-induced muscle contractions by measuring cAMP levels after 18 hrs post acetylcholine stimulation by ELISA (reference value: 8.402 +/- 0.041 nmol/l). It is filed as functional. In a few lines: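 Rat airway smooth muscle cells (passages 4–6) were seeded at 5×10^4/mL and grown for 48 h. They were stimulated with acetylcholine 0.33 mmol/L for 4 h, then exposed to compound for 18 h. Cells were trypsinized (0.25%, 2 min) and sonicated, and cAMP in the supernatant was measured by ELISA.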
For orientation: cAMP levels reflect the balance of adenylyl cyclase and phosphodiesterase activity.

Test [3] has as its system Rattus norvegicus. Briefly: Anti-asthmatic activity in ovalbumin-induced asthmatic Sprague-Dawley rat model assessed as improvement in lung function by measuring dynamic compliance of the airway at 1 g/kg, po co-administered with OVA from day 15 to 21 of experiment period (reference value: 0.46 +/- 0.17). It is filed as functional.
In test [4] the test system is Rattus norvegicus. Briefly: Anti-asthmatic activity in ovalbumin-induced asthmatic Sprague-Dawley rat model assessed as improvement in lung function by measuring airway resistance at 1 g/kg, po co-administered with OVA from day 15 to 21 of experiment period (reference value: 67.33 +/- 10.54). It is filed as functional.
Test [5] relates to Rattus norvegicus. Briefly: Anti-asthmatic activity in ovalbumin-induced asthmatic Sprague-Dawley rat model assessed as IL-14 levels in serum at 1 g/kg, po co-administered with OVA from day 15 to 21 of experiment period (reference value: 16.04 +/- 1.41 pg/ml). It is filed as functional.
For test [6], the system named is Rattus norvegicus. Description: Anti-asthmatic activity in ovalbumin-induced asthmatic Sprague-Dawley rat model assessed as IL-17 levels in serum at 1 g/kg, po co-administered with OVA from day 15 to 21 of experiment period (reference value: 16.85 +/- 1.13 pg/ml). It is filed as functional.
For test [7], the system named is Smooth muscle of trachea. Briefly: Anti-asthmatic activity in guinea pig tracheal smooth muscle ring assessed as reduction in acetylcholine-induced muscle contractions by measuring muscle relaxation at 0.75 mmol/l after 60 mins (reference value: 7.73 +/- 4.81%). It is filed as functional, Cavia porcellus. Details: scale not given: the % may be the effect or the level left. Summed up:
as §1

For test [8], the system named is Smooth muscle of trachea. Briefly: Anti-asthmatic activity in guinea pig tracheal smooth muscle ring assessed as reduction in acetylcholine-induced muscle contractions by measuring muscle relaxation at 1.25 mmol/l after 60 mins (reference value: 13.59 +/- 9.14%). The class given is functional, Cavia porcellus. Details: scale not given: the % may be the effect or the level left. In a few lines: as §1

For test [9], the system named is Rattus norvegicus. Description: Anti-asthmatic activity in ovalbumin-induced asthmatic Sprague-Dawley rat model assessed as IL-14 levels in serum at 0.5 mg/kg, po co-administered with OVA from day 15 to 21 of experiment period (reference value: 16.04 +/- 1.41 pg/ml).
Test [10] relates to Rattus norvegicus. Briefly: Anti-asthmatic activity in ovalbumin-induced asthmatic Sprague-Dawley rat model assessed as IL-17 levels in serum at 0.5 mg/kg, po co-administered with OVA from day 15 to 21 of experiment period (reference value: 16.85 +/- 1.13 pg/ml).
Test [11] has as its system Rattus norvegicus. Briefly: Anti-asthmatic activity in ovalbumin-induced asthmatic Sprague-Dawley rat model assessed as improvement in lung function by measuring airway resistance at 0.5 mg/kg, po co-administered with OVA from day 15 to 21 of experiment period (reference value: 67.33 +/- 10.54).
Test [12] deals with Rattus norvegicus. Description: Anti-asthmatic activity in ovalbumin-induced asthmatic Sprague-Dawley rat model assessed as improvement in lung function by measuring dynamic compliance of the airway at 0.5 mg/kg, po co-administered with OVA from day 15 to 21 of experiment period (reference value: 0.46 +/- 0.17).
Test [13] deals with Rattus norvegicus. Briefly: Anti-asthmatic activity in ovalbumin-induced asthmatic Sprague-Dawley rat model assessed as improvement in lung function by measuring dynamic compliance of the airway at 1.6 g/kg, po co-administered with OVA from day 15 to 21 of experiment period (reference value: 0.46 +/- 0.17). The class given is functional.
Test [14] concerns Rattus norvegicus. Description: Anti-asthmatic activity in ovalbumin-induced asthmatic Sprague-Dawley rat model assessed as improvement in lung function by measuring airway resistance at 1.6 g/kg, po co-administered with OVA from day 15 to 21 of experiment period (reference value: 67.33 +/- 10.54). The class given is functional.
The subject of test [15] is Rattus norvegicus. Description: Anti-asthmatic activity in ovalbumin-induced asthmatic Sprague-Dawley rat model assessed as IL-14 levels in serum at 1.6 g/kg, po co-administered with OVA from day 15 to 21 of experiment period (reference value: 16.04 +/- 1.41 pg/ml). It is filed as functional.
In test [16] the test system is Rattus norvegicus. Briefly: Anti-asthmatic activity in ovalbumin-induced asthmatic Sprague-Dawley rat model assessed as IL-17 levels in serum at 1.6 g/kg, po co-administered with OVA from day 15 to 21 of experiment period (reference value: 16.85 +/- 1.13 pg/ml). It is filed as functional.

SMILES strings stand for the structures.

On to `CC1=CCC(C(C)(C)O)CC1` (stereo not given), for which the Activity result in the test on Smooth muscle of trachea [1] was “Dose-dependent effect”; in test [2] it was 8.51 nmol/L; with Rattus norvegicus [3], 0.53; in the test with Rattus norvegicus [4], 60.57; with Rattus norvegicus [5], 15.5 pg/mL; in the test with Rattus norvegicus [6], 16.19 pg/mL.
Regarding `CC1=CCC(C(C)(C)OC(=O)C(C)C)CC1` (stereo not given), the Activity with Smooth muscle of trachea [7] was 19.88%; in the test with Smooth muscle of trachea [8], 22.79%; in the test on Smooth muscle of trachea [1], “Dose-dependent effect”.
On the same counts, the results for `CC1=CCC(C(C)(C)OC(=O)C(C)(C)C)CC1` (stereo not given) are 25.49%, 28.02% and “Dose-dependent effect”.
Consider `CC1=CCC(C(C)(C)OC(=O)CSCC(O)CO)CC1` (stereo not given), for which the Activity is 34.84% in the test on Smooth muscle of trachea [7], 65.29% in the test with Smooth muscle of trachea [8], “Dose-dependent effect” with Smooth muscle of trachea [1] and 8.76 nmol/L in [2].
Regarding `CC1=CCC(C(C)(C)OC(=O)CN2CCOCC2)CC1` (stereo not given), the Activity result is “Dose-dependent effect” in the test with Smooth muscle of trachea [1] and 8.81 nmol/L in [2].
Regarding `CC1=CCC(C(C)(C)OC(=O)CN2CCCCC2)CC1` (stereo not given), the Activity entry in the test with Smooth muscle of trachea [1] was “Dose-dependent effect”.
As for `CC1=CCC(C(C)(C)OC=O)CC1` (stereo not given), the values for the Activity with Smooth muscle of trachea [7], in the test on Smooth muscle of trachea [8] and in the test on Smooth muscle of trachea [1] were 14.62%, 21.57% and “Dose-dependent effect”, respectively.
In the case of `CC(=O)OC(C)(C)C1CC=C(C)CC1` (stereo not given), the Activity in the test with Smooth muscle of trachea [7] is 34.35%; with Smooth muscle of trachea [8], 47.72%; in the test on Smooth muscle of trachea [1], “Dose-dependent effect”.
Take `CC1CCC(C(C)(C)O)CC1` (stereo not given): the Activity entry in the test with Smooth muscle of trachea [1] was “Dose-dependent effect”.
Turning to `CCCCCCCCCCCCCCCCCC(=O)OC(C)(C)C1CC=C(C)CC1` (stereo not given), the Activity result in the test on Smooth muscle of trachea [1] was “Dose-dependent effect”.
For the compound `CC(=O)OCC(=O)[C@@]1(O)[C@H](C)C[C@H]2[C@@H]3CCC4=CC(=O)C=C[C@]4(C)[C@@]3(F)[C@@H](O)C[C@@]21C` [DEXAMETHASONE ACETATE], the Activity in the test on Rattus norvegicus [9] amounted to 14.31 pg/mL; in the test with Rattus norvegicus [10] it was 16.06 pg/mL; in the test with Rattus norvegicus [11] it was 41.51; with Rattus norvegicus [12], 0.66.
`CC1=CCC(C(C)(C)OC(=O)CSCCO)CC1` (stereo not given): the Activity result in the test with Smooth muscle of trachea [1] was “Dose-dependent effect”; in [2], 8.82 nmol/L; with Rattus norvegicus [13], 0.88; in the test with Rattus norvegicus [14] it was 41.69; in the test with Rattus norvegicus [15] it was 14 pg/mL; in the test with Rattus norvegicus [16], 15.09 pg/mL.
For the compound `CCC(=O)OC(C)(C)C1CC=C(C)CC1` (stereo not given), the results for the Activity in the test on Smooth muscle of trachea [7], in the test with Smooth muscle of trachea [8] and in the test with Smooth muscle of trachea [1] were 18.18%, 23.22% and “Dose-dependent effect”, respectively.
Consider `Cn1c(=O)c2[nH]cnc2n(C)c1=O`, for which the Activity entry in the test on Smooth muscle of trachea [1] was “Dose-dependent effect”; in [2], 8.6 nmol/L.
Turning to `CC1=CCC(C(C)(C)OC(=O)CO[N+](=O)[O-])CC1` (stereo not given), the Activity result in the test with Smooth muscle of trachea [1] was “Dose-dependent effect”.
Regarding `CC1=CCC(C(C)(C)OC(=O)CN(C)CCO)CC1` (stereo not given), the Activity entry was “Dose-dependent effect” in the test with Smooth muscle of trachea [1]; 9.01 nmol/L in test [2]; 0.84 in the test on Rattus norvegicus [13]; 51.69 in the test on Rattus norvegicus [14]; 15.66 pg/mL in the test on Rattus norvegicus [15]; 16.35 pg/mL with Rattus norvegicus [16].
With `CCCCCCCCCCCCCC(=O)OC(C)(C)C1CC=C(C)CC1` (stereo not given), the Activity entry with Smooth muscle of trachea [1] was “Dose-dependent effect”.
As for `CC1=CCC(C(C)(C)OC(=O)CN(CCO)CCO)CC1` (stereo not given), the Activity result is “Dose-dependent effect” in the test with Smooth muscle of trachea [1] and 8.94 nmol/L in test [2].
Consider `CCN(CC)CC(=O)OC(C)(C)C1CC=C(C)CC1` (stereo not given), for which the Activity result is “Dose-dependent effect” with Smooth muscle of trachea [1] and 9.53 nmol/L in [2].
As for `CC1=CCC(C(C)(C)OC(=O)CN2CCC(=O)CC2)CC1` (stereo not given), the Activity result in the test on Smooth muscle of trachea [1] was “Dose-dependent effect”.
On to `CC1=CCC(C(C)(C)OC(=O)CN2CCC(O)CC2)CC1` (stereo not given), for which the Activity entry in the test on Smooth muscle of trachea [1] is “Dose-dependent effect”; in test [2], 8.98 nmol/L.
Consider `CCCC(=O)OC(C)(C)C1CC=C(C)CC1` (stereo not given), for which the Activity is 21.2% in the test with Smooth muscle of trachea [7], 25.47% in the test with Smooth muscle of trachea [8] and “Dose-dependent effect” in the test on Smooth muscle of trachea [1].
